Molecules are shown by their SMILES. The source made the active and inactive calls. No cut-off for these calls is given here.

For one experiment, the system named is Nucleic Acid. In words: Binding affinity to salmon sperm DNA assessed as DNA intercalation by circular dichroism. The experiment is classed as nucleic-acid assay. Conditions: Salmonidae. The gist of the method: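 CD spectra recorded in 50 mM Tris-HCl pH 8.0 with 100 mM KCl, 1 mM MgCl2 and salmon sperm DNA (25 µg/mL), inhibitor at 0, 10, 30 and 50 µM; spectral change obtained by subtracting the CD of reagent alone from the CD of DNA plus reagent.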

The target of experiment [1] is T1, DNA topoisomerase (Bos taurus) (UniProt A0JN73).
T1 sequence (whole entry): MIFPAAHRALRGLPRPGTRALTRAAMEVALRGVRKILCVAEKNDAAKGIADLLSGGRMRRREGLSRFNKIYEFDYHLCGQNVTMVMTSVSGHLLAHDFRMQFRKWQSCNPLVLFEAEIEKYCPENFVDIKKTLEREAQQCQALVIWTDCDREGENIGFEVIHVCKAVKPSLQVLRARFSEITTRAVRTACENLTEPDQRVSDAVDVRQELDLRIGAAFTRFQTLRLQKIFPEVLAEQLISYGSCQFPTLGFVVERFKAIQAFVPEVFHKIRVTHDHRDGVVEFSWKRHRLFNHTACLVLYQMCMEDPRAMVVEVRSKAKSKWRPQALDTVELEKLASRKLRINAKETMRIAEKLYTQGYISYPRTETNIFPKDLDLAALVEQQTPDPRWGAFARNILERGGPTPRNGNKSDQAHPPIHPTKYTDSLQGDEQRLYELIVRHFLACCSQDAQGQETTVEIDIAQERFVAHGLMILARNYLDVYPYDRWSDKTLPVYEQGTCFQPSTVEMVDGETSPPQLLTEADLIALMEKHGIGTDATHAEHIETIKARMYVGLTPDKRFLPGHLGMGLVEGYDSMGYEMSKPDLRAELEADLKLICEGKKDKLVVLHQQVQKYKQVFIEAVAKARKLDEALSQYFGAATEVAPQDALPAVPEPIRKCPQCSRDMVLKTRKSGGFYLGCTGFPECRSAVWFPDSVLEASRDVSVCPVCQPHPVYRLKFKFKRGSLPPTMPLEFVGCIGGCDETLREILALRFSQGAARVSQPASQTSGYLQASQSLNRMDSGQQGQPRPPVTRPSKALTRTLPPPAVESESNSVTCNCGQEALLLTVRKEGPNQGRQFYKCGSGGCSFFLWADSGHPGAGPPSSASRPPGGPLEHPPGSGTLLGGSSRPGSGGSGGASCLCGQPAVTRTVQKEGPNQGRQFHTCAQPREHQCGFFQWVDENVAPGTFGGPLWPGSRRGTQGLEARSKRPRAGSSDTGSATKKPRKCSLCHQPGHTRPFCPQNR
Description: Inhibition calf thymus topoisomerase 1 cleavage activity assessed as increase in nicked pBR322 DNA formation after 40 mins by gel electrophoresis.

Take `O=C1Oc2cc(O)ccc2/C1=C\c1ccc(O)cc1`: the result (with Nucleic Acid; in experiment [1]) was inactive. Turning to `CC[C@@]1(O)C(=O)OCc2c1cc1n(c2=O)Cc2cc3ccccc3nc2-1`, in the experiment with Nucleic Acid, the result was inactive. Also, in experiment [1], the result was Active. With `COc1cccc2c1C(=O)c1c(O)c3c(c(O)c1C2=O)C[C@@](O)(C(=O)CO)C[C@@H]3O[C@H]1C[C@H](N)[C@H](O)[C@H](C)O1`, the outcome in the experiment with Nucleic Acid was Active.

(Values after ChEMBL document CHEMBL1155708, “Isoaurostatin, a novel topoisomerase inhibitor produced by Thermomonospora alba” (J Nat Prod, 2001).)
